pIC50: −log10 of the molar value.

In this assay the test system is E. coli BW25113 ΔtolC growth inhibition, OD615. Put plainly: E. coli ΔtolC antibacterial growth inhibition – strain BW25113 ΔtolC::kan, dose response (AID 617). The procedure, abridged: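 Test system: E. coli BW25113 ΔtolC::kan bacteria / Buffer or medium: kanamycin-containing LB broth, 50 µg/mL / Compound: serial dilution series of compound / Incubation: bacterial growth with compound for 20 h, 37 °C / Measured by: OD615 / Read-out basis: growth-inhibition IC50 from four-parameter logistic curve, bounds set to 0% and 100%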
What is called pIC50 is −log10 of the IC50, conventionally taken in molar units. Regarding `O=C(CCc1nc(-c2ccccc2F)no1)Nc1ccc(Oc2ccccc2)cc1`, the negative logarithm of the IC50 (pIC50) is 5.02. On to `O=C(NCCc1ccccc1)c1nc2c(nnn2Cc2ccccc2Cl)c(=O)[nH]1`, for which the negative-log IC50 (pIC50) is 5.33. To `C#CCSc1nnc(-c2cccc3ccccc23)o1` belongs 4.91.

Take `CCC(=Nc1ccc(OC)cc1OC)c1c(O)n(C2CCCCC2)c(=O)[nH]c1=O`: the pIC50 was 5.31. The same measure for `COc1ccc(-c2n[nH]c(C(F)(F)F)c2-c2cc3ccccc3o2)c(O)c1`: 5.70; for `Cc1cccc(Cc2c(C)nc3c(C(=O)NCc4ccco4)cnn3c2C)c1`: 4.30. The same measure for `Cc1nc2ncnn2c(N2CCN(C(c3ccccc3)c3ccccc3)CC2)c1C`: 5.16; for `COC(=O)c1ccc(O)c(Sc2cc(C(=O)OC)ccc2O)c1`: 5.72; for `CN(C)c1ccc(/C=N/n2ncc3ccccc32)cc1`: 4.46. The same measure for `CC1=C(C#N)c2nc(N)c(C#N)c(C)c2/C1=C\c1ccccc1`: 5.52; for `Cc1cc(C(=O)OCc2nnc(-c3ccccc3)o2)c(C)n1-c1ccccc1`: 5.01; for `COc1ccc(S(=O)(=O)n2cnc3cc(C)c(C)cc32)cc1C`: 4.87.

Consider `Cc1cccc(-n2ncc3c(N4CCC(C)CC4)ncnc32)c1`, for which the pIC50 is 4.89. Take `CCCOC(=O)/C(C(N)=NCc1ccccc1)=C(\O)OCCC`: the pIC50 was 4.79. Regarding `Cc1onc(-c2ccccc2)c1C(=O)OCC(=O)c1ccccc1`, the negative logarithm of the IC50 (pIC50) is 4.62.

With `O=C(CSc1ncnc2c1oc1ccccc12)N1CCCc2ccccc21`, the pIC50 was 4.82. To `CCC1CCCCN1S(=O)(=O)c1ccc2c(c1)CCN2C(=O)C1CCC1` (stereo unspecified) belongs 4.83; to `CCn1c(SC)nnc1-c1sc2cc(Cl)ccc2c1Cl`, 4.94; to `COc1ccc(C(C(O)C(=O)c2c[nH]c3ccccc23)N2CCN(c3ccc(OC)cc3)CC2)cc1` (stereo unspecified), 4.95. Turning to `c1ccc2c(c1)CCN(c1nc3cc4c(cc3s1)OCCO4)C2`, the negative logarithm of the IC50 (pIC50) was 4.83. For the molecule `Cc1cccc(NC(=O)c2cc(NC(=O)C3CCCCC3C(=O)O)ccc2N2CCCCC2)c1` (stereo unspecified), the pIC50 is 5.21. To `CC(C)(C)N1C(=O)Cc2c1nc(N)c1c(N)nc(N3CCCCC3CO)c(C#N)c21` (stereo unspecified) belongs 5.18; to `Cc1nn(Cc2ccc(C(=O)N3c4ccc(F)cc4CCC3C)o2)c(C)c1Br` (stereo unspecified), 5.01. Take `N#Cc1nc(-c2ccc(OCc3ccccc3)cc2)oc1NCCCn1ccnc1`: the pIC50 is 5.22. To `O=C(Nc1cccc(C(F)(F)F)c1)N1CCC(c2nc(-c3ccc(F)cc3)no2)CC1` belongs 5.43; to `CCOC(=O)c1sc(NC(=O)CSc2n[nH]c(-c3ccccc3)n2)c(C#N)c1C`, 5.77. Take `Cc1onc(-c2ccccc2)c1C(=O)Nc1sc2c(c1C#N)CCC2`: the pIC50 is 4.99.

As for `O=C(Nc1ccc(N2CCN(C(=O)c3ccco3)CC2)c(Cl)c1)c1c(F)c(F)c(F)c(F)c1F`, the pIC50 was 5.40. Regarding `COC(=O)c1cccc(-n2nnnc2SCC(=O)Nc2nc3c(s2)CCCC3)c1`, the negative-log IC50 (pIC50) was 4.80.

As to `Cc1nc2nc(-c3ccco3)[nH]n2c(=O)c1Cc1ccccc1`, the pIC50 was 5.22. Turning to `O=c1c2ccccc2nc(SCc2cn3ccsc3n2)n1-c1ccccc1F`, the negative-log IC50 (pIC50) was 4.63. To `Cc1cc(N2CCN(c3ccccc3)CC2)nc(-c2ccccc2)n1` belongs 4.84; to `CCOc1ccc(S(=O)(=O)Nc2cccc(Cl)c2)cc1`, 5.30; to `O=C(c1ccco1)N1CCN(c2c(-c3ccccc3)c3cc(Cl)ccc3[nH]c2=O)CC1`, 4.62. The same measure for `N#Cc1ccc(CSc2nnc(-c3cccs3)n2-c2ccccc2)cc1`: 4.81; for `O=C(c1cccc(COc2ccc(Cl)cc2Cl)c1)N1CCN(c2ccccn2)CC1`: 5.42. The same measure for `COc1ccc(OCC(O)Cn2c(=N)n(Cc3ccccc3)c3ccccc32)cc1` (stereo unspecified): 4.62; for `Cc1cccc(N2CC(c3nc4ccccc4n3C)CC2=O)c1C` (stereo unspecified): 5.31; for `O=C(COc1ccccc1Br)c1ccc(O)cc1O`: 4.88. For `CCN(CC)c1ccc(C(=O)Nc2cccc(F)c2)cc1`, the pIC50 is 5.09. As to `Cc1ccc(C(c2nnnn2CCc2ccccc2)N2CCSCC2)cc1` (stereo unspecified), the pIC50 was 4.51.

In the case of `Cc1cc(NC(=O)c2ccccc2)sc1C`, the pIC50 is 5.25. The same measure for `N/C(=N/O)c1nc(N2CCCC2)nc(N(c2ccccc2)c2ccccc2)n1`: 4.96; for `c1ccc(-c2csc(N3CCN(c4ccccn4)CC3)n2)cc1`: 5.05. With `CCOc1cc(-c2c(C#N)c(=O)[nH]c3c2c(C)nn3-c2ccc(F)cc2)ccc1O`, the negative logarithm of the IC50 (pIC50) is 5.61. To `CCC(Sc1nnnn1-c1ccccc1)C(=O)Nc1nc2ccccc2s1` (stereo unspecified) belongs 5.26; to `COc1cccc(C(=O)Nc2nnc(-c3cccs3)o2)c1`, 5.41. To `CCOC(=O)c1sc(NC(=O)c2c(C)nn(Cc3ccccc3)c2C)cc1C` belongs 5.03; to `Cc1ccc(OCc2nc(C#N)c(N3CCN(Cc4ccccc4)CC3)o2)cc1`, 4.89; to `O=C(Nc1ncc(Br)s1)C(Cc1ccccc1)n1cccc1` (stereo unspecified), 5.49. To `Cc1cc(C)n(-c2nc(NC(C)C)nc(NC(C)C)n2)n1` belongs 5.53. As to `CC1=C(C(=O)OC2CCCCCC2)C(c2ccc(C)o2)C2=C(CCCC2=O)N1` (stereo unspecified), the pIC50 is 5.20. For `O=C(OC1CCc2ccccc2C1=O)c1ccccc1O` (stereo unspecified), the negative logarithm of the IC50 (pIC50) was 4.56.

In the case of `c1ccc(Cn2nnc3c(N4CCN(Cc5ccc6c(c5)OCO6)CC4)ncnc32)cc1`, the pIC50 was 4.65. In the case of `CCOC(=O)c1cccc(NC(=O)Nc2cc(OC)ccc2OC)c1`, the pIC50 is 4.69. The same measure for `COC(=O)c1[nH]c2cccc(OC)c2c1NC(=O)CN1CC2(C)CC1CC(C)(C)C2` (stereo unspecified): 4.41; for `Cc1cccc(NC(=O)CSc2nnc(-c3cc(C)n(-c4ccccc4)c3C)o2)c1C`: 4.85; for `CCCOc1ccc2oc(=O)c3c(c2c1)CCCN3C(=O)CN1CCc2ccccc2C1`: 4.85. The same measure for `Cc1sc(NC(=O)c2ccco2)c(CN2CCN(c3ccccn3)CC2)c1C`: 5.02; for `Cc1ccc(S(=O)(=O)Cn2nnnc2CN2CCCC3(CCCCC3)C2)cc1`: 4.95. To `COc1ccc(/C=N/n2c(SC)nnc2-c2ccccc2)cc1C` belongs 4.78. For the molecule `COC(=O)c1ccccc1NC(=O)c1ccc2c(c1)OCCO2`, the pIC50 is 4.66. To `CCCc1ccc(Oc2cn[nH]c2-c2ccc(O)c(C)c2O)cc1` belongs 5.74.

In the case of `CCCCCn1c(-c2ccco2)nc2nc3ccccc3nc21`, the pIC50 is 4.07.

For the molecule `OCCN(CCO)c1nc(N2CCCCC2)c2nc(N(CCO)CCO)nc(N3CCCCC3)c2n1`, the negative logarithm of the IC50 (pIC50) was 5.86. For the molecule `O=S(=O)(Nc1ccc(S(=O)(=O)N2CCCCC2)cc1)c1ccc(Br)s1`, the negative-log IC50 (pIC50) was 5.36. Turning to `CS(=O)(=O)N1CCc2cc(-c3csc(NC(=O)Cc4cccs4)n3)ccc21`, the pIC50 was 4.66.

Take `COc1ccc2nc(SCC(=O)N(C)C3CCCCC3)c(C#N)cc2c1`: the negative-log IC50 (pIC50) is 4.80. The same measure for `CCOc1ccc2[nH]c3c(N4CCN(c5ccccn5)CC4)ncnc3c2c1`: 4.91; for `COc1cc(NS(=O)(=O)c2ccc(Br)cc2)c(OC)cc1NC(=O)c1ccco1`: 4.60; for `CCOc1ccc2nc(NC(=O)C(CC)Sc3nc(C)cc(=O)[nH]3)sc2c1` (stereo unspecified): 4.92.

For the origin of these results see PubChem BioAssay AID617 (SRMLSC, 2007).
